According to ChEMBL document CHEMBL4043282, “Discovery of the First Potent, Selective, and Orally Bioavailable Signal Peptide Peptidase-Like 2a (SPPL2a) Inhibitor Displaying Pronounced Immunomodulatory Effects In Vivo” (J Med Chem, 2018):
Active and inactive are the calls of the source. No cut-off for these calls is given here.

Legend:
Mus musculus = test: In vivo inhibition of mouse gamma-secretase assessed as effect on Hes1 mRNA level in thymus up to 100 mg/kg, po administered as single dose by RT-PCR method; type: organism-based
In short: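 Thymus and jejunum excised into RNALater, 4 °C overnight, washed, frozen at −80 °C; total RNA from 10 mg tissue by MagNA Pure LC; Hes1 measured by TaqMan real-time PCR; significance by two-tailed heteroscedastic Student's t-test.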

[1] = Stability in human liver microsomes at […] preincubated for 3 mins followed by NADPH addition measured after 1 hr in presence of GSH and [13C2-15N-glycine]-GSH by HPLC/MS method; type: ADME, microsome; details: read-out: Stability
[2] = Clearance in Sprague-Dawley rat at 1 mg/kg, iv by LC/MS/MS analysis; type: ADME, organism-based; details: in vivo
In short: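 Female Sprague−Dawley rats with femoral artery and vein catheters implanted 96−120 h beforehand; cassette dosing iv 1 mg/kg per compound in NMP/PEG200 (30:70); arterial blood into EDTA tubes at several times, frozen; LC-MS/MS vs standard curve with QCs within 70−130%; noncompartmental analysis.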

[3] = Total plasma concentration in mouse at 10 mg/kg administered via oral gavage measured after 16 hrs post dose by LC/MS/MS analysis; type: ADME, organism-based
In short: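 Mice dosed by oral gavage in 0.5% MC:0.5% Tween or PEG:D5W 3:1. 50 μL blood taken retro-orbitally into LiHep tubes; in chronically dosed animals the trough sample came before the morning dose. Kept on ice, plasma separated by centrifugation at 2823g, 5 min, stored at −20 °C until analysis.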

Rattus norvegicus = test: In vivo inhibition of SPPL2a in Lewis rat assessed as accumulation of CD74/p8 in blood at 1 mg/kg first dose administered via oral gavage followed by second dose after 8 hrs measured 16 hrs post second dose by Western blot method; type: functional, organism-based
In short: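 Rat blood (200 μL) red cells lysed with RBC lysis buffer three times, pellet lysed in Tris pH 6.8/NaCl/EDTA/Triton X-100/deoxycholate with protease inhibitors; Western blot for CD74/p8 with affinity-purified antibody specific for rat CD74/p8 at 1:200.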

remaining at 1 h [1] [%] | clearance [2] [mL/min/kg] | concentration at 16 h [3] [nM] | Compound | Activity (Mus musculus) | inhibition (Rattus norvegicus)
70.8 | 45 |  | Cc1ccccc1NC(=O)C[C@@H](C)C(=O)N[C@@H]1C(=O)N2CCCN2Cc2ccccc21 | Non-Toxic | 
 |  | 11.8 | Cc1ncc(F)cc1NC(=O)C[C@H](C(=O)N[C@@H]1C(=O)N2CC3(CC3)CN2C(=O)c2ccccc21)C1CC1 |  | Active
